{"source": "ChEMBL document CHEMBL3272224", "about": "“Synthesis and hypotensive activity of N-alkyl-N\"-cyano-N'-pyridylguanidines” (J Med Chem, 1978)", "key": {"Rattus norvegicus [1]": {"test_system": "Rattus norvegicus", "assay": "Toxicity in rat assessed as change in cardiac noradrenaline level at 0.1 mg/kg", "format": "organism-based, Heart", "parameters": "dose 0.1 mg/kg", "conditions": "in vivo", "procedure,_shortened": "(§1)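 Rats were given single or repeated (5 days) administration, and cardiac noradrenaline levels were measured.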"}, "Rattus norvegicus [2]": {"test_system": "Rattus norvegicus", "assay": "Toxicity in rat assessed as change in cardiac noradrenaline level at 0.1 mg/kg for 5 days", "format": "organism-based, Heart", "parameters": "dose 0.1 mg/kg", "conditions": "in vivo, 120 h", "procedure,_shortened": "as §1"}, "Rattus norvegicus [3]": {"species": "Rattus norvegicus", "assay": "Toxicity in rat assessed as effect on contraction of nictitating membranes by preganglionic stimulation", "format": "organism-based, Nictitating membrane", "conditions": "in vivo"}, "[4]": {"assay": "Toxicity in po dosed mouse assessed as mortality after 7 days", "conditions": "in vivo"}, "[5]": {"assay": "Toxicity in po dosed Sprague-Dawley rat assessed as mortality after 7 days", "format": "organism-based", "conditions": "in vivo"}, "Rattus norvegicus [6]": {"test_system": "Rattus norvegicus", "assay": "Hypotensive activity in po dosed spontaneously hypertensive Wistar-Okamoto rat assessed as dose required to cause 30 mmHg fall of blood pressure administered for 5 days", "format": "functional", "conditions": "120 h, read-out: MED"}, "Rattus norvegicus [7]": {"test_system": "Rattus norvegicus", "assay": "Hypotensive activity in spontaneously hypertensive Wistar-Okamoto rat assessed as maximum change in mean blood pressure at 0.1 mg/kg, po relative to control", "format": "functional", "procedure,_shortened": "(§2)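 Spontaneously hypertensive Wistar-Okamoto rats, five per dose, received compound orally, dissolved or suspended in 0.5% carboxymethylcellulose. Blood pressure was measured indirectly by tail cuff in restrained conscious rats before dosing and at 2, 4, 6, 8, 12 and 24 h. Maximum change was measured after a single administration and given as mean ± error.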"}, "Rattus norvegicus [8]": {"test_system": "Rattus norvegicus", "assay": "Hypotensive activity in spontaneously hypertensive Wistar-Okamoto rat assessed as maximum change in mean blood pressure at 0.25 mg/kg, po relative to control", "format": "functional", "procedure,_shortened": "as §2"}, "Rattus norvegicus [9]": {"test_system": "Rattus norvegicus", "assay": "Hypotensive activity in spontaneously hypertensive Wistar-Okamoto rat assessed as maximum change in mean blood pressure at 0.5 mg/kg, po relative to control", "format": "functional", "procedure,_shortened": "as §2"}, "Rattus norvegicus [10]": {"test_system": "Rattus norvegicus", "assay": "Hypotensive activity in spontaneously hypertensive Wistar-Okamoto rat assessed as time required for persistence of hypotensive effect at 0.1 mg/kg, po", "format": "functional", "procedure,_shortened": "(§3)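 SHR (Wistar-Okamoto), five per dose, were given an oral dose in 0.5% carboxymethylcellulose. Indirect cuff pressure in restrained conscious rats was read before dosing and at 2, 4, 6, 8, 12 and 24 h. Duration (h) was scored while pressure remained 15 mmHg or more below the initial reading.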"}, "Rattus norvegicus [11]": {"test_system": "Rattus norvegicus", "assay": "Hypotensive activity in spontaneously hypertensive Wistar-Okamoto rat assessed as time required for persistence of hypotensive effect at 0.25 mg/kg, po", "format": "functional", "procedure,_shortened": "as §3"}, "Rattus norvegicus [12]": {"test_system": "Rattus norvegicus", "assay": "Hypotensive activity in spontaneously hypertensive Wistar-Okamoto rat assessed as time required for persistence of hypotensive effect at 0.5 mg/kg, po", "format": "functional", "procedure,_shortened": "as §3"}, "Canis familiaris [13]": {"test_system": "Canis familiaris", "assay": "Hypotensive activity in conscious renal hypertensive dog assessed as maximum change in mean blood pressure at 0.5 mg/kg, po measured for 8 hrs relative to control", "format": "functional, Canis lupus familiaris", "procedure,_shortened": "(§4)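 Renal hypertensive dogs, conscious, dosed orally in soft gelatin capsules, three dogs per dose. Mean blood pressure was taken indirectly with an Arteriosonde, standing animals in a semi-insonorized room, just before dosing and then hourly for 8 h. Maximum change was measured after a single administration and given as mean ± error.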"}, "Canis familiaris [14]": {"test_system": "Canis familiaris", "assay": "Hypotensive activity in conscious renal hypertensive dog assessed as maximum change in mean blood pressure at 2 mg/kg, po measured for 8 hrs relative to control", "format": "functional, Canis lupus familiaris", "procedure,_shortened": "as §4"}, "Canis familiaris [15]": {"test_system": "Canis familiaris", "assay": "Hypotensive activity in conscious renal hypertensive dog assessed as time required for persistence of hypotensive effect at 0.5 mg/kg, po measured for 8 hrs", "format": "functional, Canis lupus familiaris", "procedure,_shortened": "(§5)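 Conscious renal hypertensive dogs received single oral doses in soft gelatin capsules, three per dose. Indirect standing blood pressure was read before dosing and hourly to 8 h. Duration (h) was the time the pressure stayed 15 mmHg or more below the initial value, which was taken as persistence of the hypotensive effect.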"}, "Canis familiaris [16]": {"test_system": "Canis familiaris", "assay": "Hypotensive activity in conscious renal hypertensive dog assessed as time required for persistence of hypotensive effect at 2 mg/kg, po measured for 8 hrs", "format": "functional, Canis lupus familiaris", "procedure,_shortened": "as §5"}, "Rattus norvegicus [17]": {"test_system": "Rattus norvegicus", "assay": "Hypotensive activity in po dosed spontaneously hypertensive Wistar-Okamoto rat relative to hydralazine", "format": "functional"}, "Felis catus": {"species": "Felis catus", "assay": "Hypotensive activity in decerebrated cat", "format": "functional, organism-based"}, "Rattus norvegicus [18]": {"test_system": "Rattus norvegicus", "assay": "Hypotensive activity in spontaneously hypertensive Wistar-Okamoto rat assessed as maximum change in mean blood pressure at 2.5 mg/kg, po relative to control", "format": "functional", "procedure,_shortened": "as §2"}, "Rattus norvegicus [19]": {"test_system": "Rattus norvegicus", "assay": "Hypotensive activity in spontaneously hypertensive Wistar-Okamoto rat assessed as maximum change in mean blood pressure at 5 mg/kg, po relative to control", "format": "functional", "procedure,_shortened": "as §2"}, "Rattus norvegicus [20]": {"test_system": "Rattus norvegicus", "assay": "Hypotensive activity in spontaneously hypertensive Wistar-Okamoto rat assessed as maximum change in mean blood pressure at 10 mg/kg, po relative to control", "format": "functional", "procedure,_shortened": "as §2"}, "Rattus norvegicus [21]": {"test_system": "Rattus norvegicus", "assay": "Hypotensive activity in spontaneously hypertensive Wistar-Okamoto rat assessed as time required for persistence of hypotensive effect at 2.5 mg/kg, po", "format": "functional", "procedure,_shortened": "as §3"}, "Rattus norvegicus [22]": {"test_system": "Rattus norvegicus", "assay": "Hypotensive activity in spontaneously hypertensive Wistar-Okamoto rat assessed as time required for persistence of hypotensive effect at 5 mg/kg, po", "format": "functional", "procedure,_shortened": "as §3"}, "Rattus norvegicus [23]": {"test_system": "Rattus norvegicus", "assay": "Hypotensive activity in spontaneously hypertensive Wistar-Okamoto rat assessed as time required for persistence of hypotensive effect at 10 mg/kg, po", "format": "functional", "procedure,_shortened": "as §3"}, "Canis familiaris [24]": {"test_system": "Canis familiaris", "assay": "Hypotensive activity in conscious renal hypertensive dog assessed as maximum change in mean blood pressure at 2.5 mg/kg, po measured for 8 hrs relative to control", "format": "functional, Canis lupus familiaris", "procedure,_shortened": "as §4"}, "Canis familiaris [25]": {"test_system": "Canis familiaris", "assay": "Hypotensive activity in conscious renal hypertensive dog assessed as maximum change in mean blood pressure at 5 mg/kg, po measured for 8 hrs relative to control", "format": "functional, Canis lupus familiaris", "procedure,_shortened": "as §4"}, "Canis familiaris [26]": {"test_system": "Canis familiaris", "assay": "Hypotensive activity in conscious renal hypertensive dog assessed as maximum change in mean blood pressure at 10 mg/kg, po measured for 8 hrs relative to control", "format": "functional, Canis lupus familiaris", "procedure,_shortened": "as §4"}, "Canis familiaris [27]": {"test_system": "Canis familiaris", "assay": "Hypotensive activity in conscious renal hypertensive dog assessed as time required for persistence of hypotensive effect at 2.5 mg/kg, po measured for 8 hrs", "format": "functional, Canis lupus familiaris", "procedure,_shortened": "as §5"}, "Canis familiaris [28]": {"test_system": "Canis familiaris", "assay": "Hypotensive activity in conscious renal hypertensive dog assessed as time required for persistence of hypotensive effect at 5 mg/kg, po measured for 8 hrs", "format": "functional, Canis lupus familiaris", "procedure,_shortened": "as §5"}, "Canis familiaris [29]": {"test_system": "Canis familiaris", "assay": "Hypotensive activity in conscious renal hypertensive dog assessed as time required for persistence of hypotensive effect at 10 mg/kg, po measured for 8 hrs", "format": "functional, Canis lupus familiaris", "procedure,_shortened": "as §5"}}, "note": "Active and inactive are the calls of the source. The calls are words filed in the database; no cut-off is given here.", "data": [{"compound": "CCC(C)(C)NC(=NC#N)Nc1cccnc1", "values": [{"measurement": "Activity", "setting": "Rattus norvegicus [1]", "result": "Non-toxic"}, {"measurement": "Activity", "setting": "Rattus norvegicus [2]", "result": "Non-toxic"}, {"measurement": "Activity", "setting": "Rattus norvegicus [3]", "result": "Non-toxic"}, {"measurement": "LD50 at 168 h", "setting": "[4]", "result": "> 1000", "unit": "mg/kg"}, {"measurement": "LD50 at 168 h", "setting": "[5]", "result": 14, "unit": "mg/kg"}]}, {"compound": "CC(=O)N(/C(=N\\C#N)Nc1cccnc1)C(C)(C)C.O", "values": [{"measurement": "Activity", "setting": "Rattus norvegicus [3]", "result": "Non-toxic"}, {"measurement": "LD50 at 168 h", "setting": "[4]", "result": "> 1000", "unit": "mg/kg"}, {"measurement": "minimal effective dose", "setting": "Rattus norvegicus [6]", "result": 0.1, "unit": "mg/kg"}, {"measurement": "LD50 at 168 h", "setting": "[5]", "result": 615, "unit": "mg/kg"}, {"measurement": "Activity", "setting": "Rattus norvegicus [7]", "result": -30, "unit": "mmHg"}, {"measurement": "Activity", "setting": "Rattus norvegicus [8]", "result": -64, "unit": "mmHg"}, {"measurement": "Activity", "setting": "Rattus norvegicus [9]", "result": -86, "unit": "mmHg"}, {"measurement": "Time", "setting": "Rattus norvegicus [10]", "result": 4, "unit": "h"}, {"measurement": "Time", "setting": "Rattus norvegicus [11]", "result": 4, "unit": "h"}, {"measurement": "Time", "setting": "Rattus norvegicus [12]", "result": ">8", "unit": "h"}, {"measurement": "Activity", "setting": "Canis familiaris [13]", "result": -22, "unit": "mmHg"}, {"measurement": "Activity", "setting": "Canis familiaris [14]", "result": -75, "unit": "mmHg"}, {"measurement": "Time", "setting": "Canis familiaris [15]", "result": 2, "unit": "h"}, {"measurement": "Time", "setting": "Canis familiaris [16]", "result": 8, "unit": "h"}, {"measurement": "fold change (FC)", "setting": "Rattus norvegicus [17]", "result": 2}, {"measurement": "Activity", "setting": "Felis catus", "result": "Active"}]}, {"compound": "CCC(C)(C)/N=C(/S)Nc1cccnc1", "values": [{"measurement": "LD50 at 168 h", "setting": "[5]", "result": 460, "unit": "mg/kg"}, {"measurement": "Activity", "setting": "Rattus norvegicus [18]", "result": -35, "unit": "mmHg"}, {"measurement": "Activity", "setting": "Rattus norvegicus [19]", "result": -47, "unit": "mmHg"}, {"measurement": "Activity", "setting": "Rattus norvegicus [20]", "result": -69, "unit": "mmHg"}, {"measurement": "Time", "setting": "Rattus norvegicus [21]", "result": 2, "unit": "h"}, {"measurement": "Time", "setting": "Rattus norvegicus [22]", "result": 2, "unit": "h"}, {"measurement": "Time", "setting": "Rattus norvegicus [23]", "result": ">4", "unit": "h"}, {"measurement": "Activity", "setting": "Canis familiaris [24]", "result": -14, "unit": "mmHg"}, {"measurement": "Activity", "setting": "Canis familiaris [25]", "result": -28, "unit": "mmHg"}, {"measurement": "Activity", "setting": "Canis familiaris [26]", "result": -43, "unit": "mmHg"}, {"measurement": "Time", "setting": "Canis familiaris [27]", "result": 2, "unit": "h"}, {"measurement": "Time", "setting": "Canis familiaris [28]", "result": 2, "unit": "h"}, {"measurement": "Time", "setting": "Canis familiaris [29]", "result": 4, "unit": "h"}]}]}
